Experimental data from different studies.
Target: Carbonic anhydrase 1 (CA1, Homo sapiens, UniProt P00915)
Effect on: enzyme activity
Mode: inhibitor

OCCOCCN1CCN(C(c2ccccc2)c2ccc(Cl)cc2)CC1 (centres unmarked) — Ki: 10.3 µM
C[n+]1cc(C(=O)[O-])ccc1O — Ki (stopped-flow): > 100 µM
NS(=O)(=O)c1nnc(NC(=O)CN2CC3CCC2CC3)s1 — Ki (stopped-flow): 0.144 µM
O=C(OCc1cn(-c2ccc(Cl)cc2)nn1)c1ccc(=O)oc1 — Ki (stopped-flow): > 100 µM
CC1(C)CCN(CC(=O)Nc2nnc(S(N)(=O)=O)s2)CC1 — Ki (stopped-flow): 0.0541 µM
Cc1c(Cl)c(=O)oc2cc(OCCCCSC#N)ccc12 — Ki (stopped-flow): > 100 µM
COc1cc(C)c(/C=C/C(C)=C/C=C/C(C)=C/C(=O)O)c(C)c1C — Ki: 7.68 µM
C[C@H]1CCC[C@H](C(=O)Nc2nnc(S(N)(=O)=O)s2)C1 (racemic) — Ki (stopped-flow): 0.0639 µM
N#CSCCCCOc1ccc2c(-c3ccccc3)cc(=O)oc2c1 — Ki (stopped-flow): > 100 µM
NCCCC(=O)Nc1nnc(S(N)(=O)=O)s1 — Ki (stopped-flow): 0.155 µM
CN(C)CCC(c1ccccc1)c1ccccn1 (centres unmarked) — Ki: 13.9 µM
CCOC(=O)c1ccc(=O)oc1 — Ki (stopped-flow): > 100 µM
CC[C@H]1OC(=O)[C@H](C)[C@@H](O[C@H]2C[C@@](C)(OC)[C@@H](O)[C@H](C)O2)[C@H](C)[C@@H](O[C@@H]2O[C@H](C)C[C@H](N(C)C)[C@H]2O)[C@](C)(O)C[C@@H](C)CN(C)[C@H](C)[C@@H](O)[C@]1(C)O — Ki: 10.2 µM
O=C(OC1CCCCC1)c1ccc(=O)oc1 — Ki (stopped-flow): > 100 µM
NS(=O)(=O)c1cnc(NC(=O)CCc2ccccc2)s1 — Ki (stopped-flow): 2.43 µM
O=C(OCc1cn(-c2ccccc2)nn1)c1ccc(=O)oc1 — Ki (stopped-flow): > 100 µM
OC(Cn1cncn1)(Cn1cncn1)c1ccc(F)cc1F — Ki: 7.56 µM
CC1CCCCC1OC(=O)c1ccc(=O)oc1 (centres unmarked) — Ki (stopped-flow): > 100 µM
CC(C)[C@H](N)C(=O)OCCOCn1cnc2c(=O)[nH]c(N)nc21 — Ki: 8.7 µM
Cc1ccccc1CC(=O)Nc1nnc(S(N)(=O)=O)s1 — Ki (stopped-flow): 0.0518 µM
